Source: PubChem (several laboratories)
PRMT1 inh: inhibitors of human PRMT1; Q99873; recombinant PRMT1, activity-based probe fluorescence polarization; inhibition, % at 2.79 µM; actives 1.3% (n = 370,000); AID 652257;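 active = inhibition above about 21% made by adding two undisclosed values, limit read from the data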
PAD4 inh: PAD4 (human) enzyme inhibition; actives 0.41% (n = 330,000); recombinant PAD4, RCA probe fluorescence polarization; AID 485272; inhibition, % at 6.36 µM;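 active = percent inhibition above a cutoff equal to the mean of all tested compounds plus 3 SD, cut at about 15% in these data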
TDP2 inh: TDP2 (human) inhibition, absorbance primary screen. inhibition, % at 12.8 µM. AID 720702. recombinant TDP2, T5PNP hydrolysis, p-nitrophenol absorbance 415 nm. O95551. actives 0.34% (n = 370,000);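 active = inhibition above the mean of all tested compounds plus 3 SD, set per campaign, cut at about 25% in these data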
Target sequence (O95551 whole entry, looked up): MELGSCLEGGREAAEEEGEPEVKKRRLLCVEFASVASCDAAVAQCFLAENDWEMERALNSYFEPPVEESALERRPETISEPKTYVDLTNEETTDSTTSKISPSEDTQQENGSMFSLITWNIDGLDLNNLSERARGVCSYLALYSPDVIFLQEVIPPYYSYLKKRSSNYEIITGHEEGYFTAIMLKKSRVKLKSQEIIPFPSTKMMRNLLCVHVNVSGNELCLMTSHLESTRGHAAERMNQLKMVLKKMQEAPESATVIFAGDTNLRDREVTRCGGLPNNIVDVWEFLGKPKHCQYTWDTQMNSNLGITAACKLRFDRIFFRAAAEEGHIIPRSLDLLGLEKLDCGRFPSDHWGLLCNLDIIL
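test system = human TDP2 enzyme | input = TDP2 enzyme at 120 nM final | medium = 50 mM Tris-HCl pH 7.5 with Mg2+, KCl, DTT, BSA | also added = T5PNP substrate, 5 mM | times = 2 h at 37 °C | technique = epi absorbance | benchmarks = high control without enzyme, low control DMSO plus TDP2 | replication = each compound tested once, singlicate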
GSTO1 counter: blocks human GSTO1 in RBBP9 counter-screen; AID 1974; inhibition, % at 5.96 µM; P78417; actives 1.1% (n = 300,000); recombinant GSTO1, activity-based probe fluorescence polarization;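 active = inhibition above the campaign mean inhibition plus 3 SD, cut at about 35% in these data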
Target sequence (P78417 whole entry, looked up): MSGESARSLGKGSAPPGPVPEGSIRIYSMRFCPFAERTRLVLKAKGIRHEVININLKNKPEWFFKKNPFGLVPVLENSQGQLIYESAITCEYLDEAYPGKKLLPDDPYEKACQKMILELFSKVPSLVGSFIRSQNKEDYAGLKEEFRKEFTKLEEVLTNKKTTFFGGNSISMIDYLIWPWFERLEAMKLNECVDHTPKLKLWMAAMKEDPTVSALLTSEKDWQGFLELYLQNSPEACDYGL
Apaf1 inhib: human Apaf-1 inhibition. actives 0.71% (n = 330,000). O14727. reconstituted apoptosome caspase-3 activity, DEVD-Rh110 fluorescence. inhibition, % at 20 µM; active = inhibition of at least 40% at 20 µM
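detection = Rh110 fluorescence intensity | test system = biochemical Apaf-1 apoptosome reconstitution | also added = cytochrome c and DEVD-Rh110 substrate | schedule = 30 min plus 50 min, RT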
PRMT1 confirm: confirmation of human PRMT1 inhibitors | shares compounds with PRMT1 inh | recombinant His-PRMT1, activity-based probe fluorescence polarization | inhibition, % at 2.79 µM | actives 42% (n = 3,300);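 active = mean inhibition across replicates above the hit cutoff derived for the earlier primary screen, cut at about 22% in these data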
Of the large screens only hits and unclear results are named; the others gave an inactive call (follow-up assays come after a bar, where shown). In the library only some 2.6% were active in any assay of this set; here they are far more common.

Nc1ccc2c(c1)C(=O)c1ccccc1-2	none
C[C@@H]1ON(C)[C@H]2C[C@H]3c4[nH]c5ccc(-c6ccc7c(c6)OCO7)cc5c4CCN3C[C@@H]12	none (no result: PAD4 inh, GSTO1 counter, Apaf1 inhib)
Cc1cc[n+](-c2[nH]c(=O)sc2/C=N/NC([S-])=Nc2ccccc2)cc1	PRMT1 inh 67 | PRMT1 confirm 29
COc1cccc(NC(=O)c2sc3nc(N4CCOCC4)c4c(c3c2N)CCCC4)c1	PRMT1 inh 32 | PRMT1 confirm inactive
O=C(O)Cc1c[nH]c2ccc(O)cc12	PRMT1 inh 27 | PRMT1 confirm inactive
Cc1cc(-c2ccco2)n(-c2ccccc2)n1	PRMT1 inh 43 | PRMT1 confirm 21
Nc1ccn([C@@H]2O[C@H](C(=O)N3CCSC3)[C@@H](O)[C@H]2O)c(=O)n1	none (no result: PAD4 inh, GSTO1 counter, Apaf1 inhib)
CCN1C(=O)/C(=C/c2cccs2)N(C)C1=S	none
CCN(CC)c1ccc(C=Nc2ccccc2C)c(O)c1	none
Cc1cnc(NC(=O)Cc2ccc(S(=O)(=O)N3CCOCC3)s2)s1	PRMT1 inh 38 (no result: GSTO1 counter) | PRMT1 confirm inactive
Cc1ccc(NC(=O)c2sc3nc(N4CCOCC4)c4c(c3c2N)CCCC4)cc1	PRMT1 inh 27 (no result: PAD4 inh, GSTO1 counter, Apaf1 inhib) | PRMT1 confirm inactive
CCn1c(SCC(=O)Nc2ccccc2-c2ccccc2)nnc1-c1cnccn1	none (no result: PAD4 inh, GSTO1 counter, Apaf1 inhib)
CSc1nc2c(C)c(C)c(C)c(C)c2[nH]1	none
O=C(CCC(=O)N1CCOc2ccccc21)N1CCOCC1	none
Nc1c(C(=O)Nc2ccc(Cl)cc2)sc2nc(N3CCOCC3)c3c(c12)CCCC3	PRMT1 inh 30 | PRMT1 confirm 46
CCCOc1ccc(-c2c(=O)n(O)c3ccccc3[n+]2[O-])cc1	PRMT1 inh 32 | PRMT1 confirm inactive
CN(C)CCCn1c2c3ccccc3ccc2c2oc(=O)c3ccccc3c21	PRMT1 inh 29 (no result: PAD4 inh, GSTO1 counter, Apaf1 inhib) | PRMT1 confirm inactive
O=C(NCc1n[nH]c(=S)n1-c1cccc(Cl)c1)c1ccc(S(=O)(=O)N2CCCC2)cc1	none
O=C(Nc1ccc(N2C(=O)CC3(CCCCC3)C2=O)c(Cl)c1)c1ccccn1	none (no result: PAD4 inh, GSTO1 counter, Apaf1 inhib)
Cc1cc(C)c[n+](-c2[nH]c(=O)sc2/C=N/NC([S-])=Nc2ccccc2)c1	PRMT1 inh 48 | PRMT1 confirm 31
COc1ccc(NC2=C(NC(C)=O)C(=O)c3ccccc3C2=O)cc1	none
Cc1cc(Br)cn2c(Cc3cccc(Cl)c3)c(-c3ccco3)nc12	PRMT1 inh 44 (no result: PAD4 inh, GSTO1 counter, Apaf1 inhib) | PRMT1 confirm inactive
Cc1ccc(NCCC(=O)c2cccc([N+](=O)[O-])c2)c(C)c1	PRMT1 inh 37 | PRMT1 confirm 40
O=C(CC1Sc2ncnn2C1=O)Nc1ccc(Br)cc1 (centres undefined)	PRMT1 inh 53 | PRMT1 confirm 54
O=C(NC(=S)N1CCCCC1CO)c1cccs1 (centres undefined)	PRMT1 inh 33 (no result: GSTO1 counter) | PRMT1 confirm inactive
O=C(CCC(=O)N1CCOc2ccccc21)N1CCN(c2ccccc2)CC1	PRMT1 inh 55 | PRMT1 confirm inactive
O=C1CC(NCc2ccc3c(c2)OCO3)C(=O)N1Cc1ccc2c(c1)OCO2 (centres undefined)	PRMT1 inh 56 | PRMT1 confirm inactive
C[C@H]1COc2cc(Br)ccc2S(=O)(=O)N1Cc1cn(CCC2OCCCO2)nn1	none (no result: PAD4 inh, GSTO1 counter, Apaf1 inhib)
COc1cc(/C=C2\S/C(=N/S(=O)(=O)Cc3ccccc3)NC2=O)c([N+](=O)[O-])cc1OC	none
Cc1ccc(Cc2c(-c3ccco3)nc3c(C)cc(Br)cn23)cc1	PRMT1 inh 33 (no result: PAD4 inh, GSTO1 counter, Apaf1 inhib) | PRMT1 confirm inactive
COc1ccc(CNC(=O)CSc2nccn(-c3ccc(F)c(F)c3)c2=O)cc1	PRMT1 inh 33 | PRMT1 confirm 27
Nc1ccc(N2CCN(c3ccc(F)cc3)CC2)cc1	none
COc1ccc(OCc2nc3ccc(S(=O)(=O)Nc4ccccc4Cl)cc3[nH]2)cc1	none
CCN1C(=O)N/C(=C/c2ccc(C)o2)C1=O	PRMT1 inh 56 | PRMT1 confirm inactive
Cc1cc(NS(=O)(=O)c2ccc(NC(=O)/C=C/c3ccc(C)o3)cc2)nc(C)n1	PRMT1 inh 55 | PRMT1 confirm 54
C[C@H](NC(=O)[C@@H]1CCCN1C(=O)[C@@H]1CCCN1)c1ccccc1	none (no result: PAD4 inh, GSTO1 counter, Apaf1 inhib)
O=C1CC(N2CCN(c3ccc(O)cc3)CC2)C(=O)N1Cc1cccs1 (centres undefined)	PRMT1 inh 49 | PRMT1 confirm inactive
c1ccc(-c2ccccc2OCCOCCN2CCOCC2)cc1	none
CCOC(=O)N1CCN(S(=O)(=O)c2ccc(C(=O)N(CCN(CC)CC)c3nc4ccc(C)cc4s3)cc2)CC1	none
CCCCCCC(=O)N(O)C1CC(=O)N(c2ccc(F)cc2)C1=O (centres undefined)	PRMT1 inh 70 | PRMT1 confirm 97
C=CCCC(=O)N(Cc1ccccc1)c1ccccc1C(=O)Nc1cc(OC)ccc1OC	none (no result: PAD4 inh, GSTO1 counter, Apaf1 inhib)
COc1ccc(F)cc1C(=O)C1CCCN(Cc2c(C)n(C)n(-c3ccccc3)c2=O)C1 (centres undefined)	none
c1ccc(CNc2c3ccccc3nc3ccccc23)cc1	none
O=c1[nH]c(-[n+]2ccccc2)c(/C=N/NC([S-])=Nc2ccccc2)s1	PRMT1 inh 50 | PRMT1 confirm inactive
Cc1cc(C)nc(SCC(=O)c2cc3ccccc3oc2=O)n1	PRMT1 inh 25 | PRMT1 confirm inactive
CC1(C(=O)NCc2ccccc2Br)CCN1Cc1ccc(-c2ccccc2)o1 (centres undefined)	none (no result: PAD4 inh, GSTO1 counter, Apaf1 inhib)
O=C1C2C3C=CC(O3)C2C(=O)N1Cc1ccncc1 (centres undefined)	PRMT1 inh 43 (no result: PAD4 inh, GSTO1 counter, Apaf1 inhib) | PRMT1 confirm inactive
CCO/C(C)=N/Oc1cc(OC)cc(OC)c1	none (no result: PAD4 inh, GSTO1 counter, Apaf1 inhib)
CCOC(=O)c1c(C)nc2c(c1-c1ccccc1)C(=O)c1ccccc1-2	none
S=C(Nc1ccccc1Br)OCCN1CCCC12CCC(c1ccccc1)CC2 (centres undefined)	PRMT1 inh 35 (no result: PAD4 inh, GSTO1 counter, Apaf1 inhib) | PRMT1 confirm 31
CC(COc1ccc(S(C)(=O)=O)cc1)CN1CCC(C(O)(c2ccccc2)c2ccccc2)CC1 (centres undefined)	none (no result: PAD4 inh, GSTO1 counter, Apaf1 inhib)
COc1ccccc1C(=O)NCCC(=O)Nc1cccc(S(=O)(=O)N2CCCC2)c1	none (no result: GSTO1 counter)
COCCn1c(N)c(N(Cc2ccccc2)C(=O)CSCC(=O)Nc2ccc(C)cc2)c(=O)[nH]c1=O	none
COc1ccccc1C(=O)NC1CCCCN(Cc2ccccc2C)C1=O (centres undefined)	none (no result: PAD4 inh, GSTO1 counter, Apaf1 inhib)
CC#CC(=O)N1CCC(Oc2cccc(C(=O)NCc3ccccn3)c2)CC1	PRMT1 inh 74 | PRMT1 confirm inactive
CC(C(=O)Nc1ccc(C(=O)O)c(O)c1)N1C(=O)/C(=C\c2ccco2)SC1=S (centres undefined)	none (no result: PRMT1 inh, TDP2 inh)
